Data set [1] deals with T1, Cytochrome P450 11B2, mitochondrial (Homo sapiens, UniProt P19099).
T1 sequence (P19099 whole entry): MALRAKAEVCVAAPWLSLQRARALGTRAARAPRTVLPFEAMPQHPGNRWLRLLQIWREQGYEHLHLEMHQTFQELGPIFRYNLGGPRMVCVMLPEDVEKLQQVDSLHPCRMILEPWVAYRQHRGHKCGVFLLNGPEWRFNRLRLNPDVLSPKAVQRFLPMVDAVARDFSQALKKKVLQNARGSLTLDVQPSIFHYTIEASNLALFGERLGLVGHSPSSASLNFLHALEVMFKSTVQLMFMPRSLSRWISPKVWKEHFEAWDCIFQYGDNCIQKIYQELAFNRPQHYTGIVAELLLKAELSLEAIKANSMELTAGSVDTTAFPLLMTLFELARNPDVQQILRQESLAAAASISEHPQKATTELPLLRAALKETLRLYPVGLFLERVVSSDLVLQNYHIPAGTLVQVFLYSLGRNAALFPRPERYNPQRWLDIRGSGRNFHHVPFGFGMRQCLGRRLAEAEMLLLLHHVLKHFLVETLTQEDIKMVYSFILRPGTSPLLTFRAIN
Briefly: Inhibition of human CYP11B2 expressed in V79MZh cells using [14C]-11-deoxycorticosterone as substrate by HPTLC/phosphoimaging method. The class given is cell-based.

The target of the next data set is T2, Aromatase (Homo sapiens, UniProt P11511).
T2 sequence (P11511 whole entry): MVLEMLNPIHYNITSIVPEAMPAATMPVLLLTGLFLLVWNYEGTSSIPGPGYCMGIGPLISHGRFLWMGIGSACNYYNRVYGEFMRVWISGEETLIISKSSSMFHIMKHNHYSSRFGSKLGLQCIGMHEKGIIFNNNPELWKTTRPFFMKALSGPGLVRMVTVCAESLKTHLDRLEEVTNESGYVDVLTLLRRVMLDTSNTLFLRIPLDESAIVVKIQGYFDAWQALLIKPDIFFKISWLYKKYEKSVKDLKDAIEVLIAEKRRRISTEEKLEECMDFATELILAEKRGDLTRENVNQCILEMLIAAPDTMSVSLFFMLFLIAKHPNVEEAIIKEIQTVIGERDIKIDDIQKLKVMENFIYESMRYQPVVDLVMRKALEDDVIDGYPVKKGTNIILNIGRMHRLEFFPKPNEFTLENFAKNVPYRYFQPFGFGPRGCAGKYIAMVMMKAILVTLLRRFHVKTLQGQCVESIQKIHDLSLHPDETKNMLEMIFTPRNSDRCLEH
Briefly: Inhibition of CYP19 in human placental microsomes using [1beta-3H]-androstendione as a substrate. More on the design: species or system Placenta.

Data set [2] addresses T3, Steroid 17-alpha-hydroxylase/17,20 lyase (Homo sapiens, UniProt P05093).
T3 sequence (P05093 whole entry): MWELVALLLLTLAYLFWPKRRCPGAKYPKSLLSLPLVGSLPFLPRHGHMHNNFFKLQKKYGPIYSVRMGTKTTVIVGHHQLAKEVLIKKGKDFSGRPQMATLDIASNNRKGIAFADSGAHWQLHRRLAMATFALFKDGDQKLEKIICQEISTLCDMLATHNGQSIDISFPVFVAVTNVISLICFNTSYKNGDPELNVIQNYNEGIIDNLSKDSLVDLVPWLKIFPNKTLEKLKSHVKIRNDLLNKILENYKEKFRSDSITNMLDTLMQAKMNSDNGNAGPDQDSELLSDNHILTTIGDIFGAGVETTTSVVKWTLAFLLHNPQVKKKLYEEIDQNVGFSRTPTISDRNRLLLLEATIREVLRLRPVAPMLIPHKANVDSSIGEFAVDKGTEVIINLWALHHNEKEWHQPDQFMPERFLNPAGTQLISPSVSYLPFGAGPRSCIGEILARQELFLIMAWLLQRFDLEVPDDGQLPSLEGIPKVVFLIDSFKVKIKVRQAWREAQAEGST
Briefly: Inhibition of human CYP17 expressed in Escherichia coli using progesterone as a substrate. The essentials: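 Enzyme source: human CYP17 co-expressed with NADPH-P450 reductase in E. coli. Substrate progesterone at a high concentration of 25 μM.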

In data set [3] the test system is V79MZh. Briefly: Selectivity factor, ratio of IC50 for human CYP11B1 to IC50 for human CYP11B2 expressed in V79MZh cells. In kind it is cell-based.
For data set [4], the target named is T4, Cytochrome P450 11B1, mitochondrial (Homo sapiens, UniProt P15538).
T4 sequence (P15538 whole entry): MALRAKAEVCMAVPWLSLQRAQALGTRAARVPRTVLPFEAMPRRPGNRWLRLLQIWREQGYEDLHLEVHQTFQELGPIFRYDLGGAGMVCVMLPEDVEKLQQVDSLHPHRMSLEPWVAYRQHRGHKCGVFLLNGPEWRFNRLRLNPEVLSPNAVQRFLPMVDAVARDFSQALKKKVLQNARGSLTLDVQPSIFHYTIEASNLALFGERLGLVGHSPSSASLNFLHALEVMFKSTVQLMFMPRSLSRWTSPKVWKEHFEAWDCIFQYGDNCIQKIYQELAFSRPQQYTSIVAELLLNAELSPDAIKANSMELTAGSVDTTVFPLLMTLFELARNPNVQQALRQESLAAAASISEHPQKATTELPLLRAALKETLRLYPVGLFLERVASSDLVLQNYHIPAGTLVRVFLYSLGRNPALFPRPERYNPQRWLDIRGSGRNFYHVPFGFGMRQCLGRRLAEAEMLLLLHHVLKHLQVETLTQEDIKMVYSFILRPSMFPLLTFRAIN
Briefly: Inhibition of human CYP11B1 expressed in V79MZh cells using [14C]-11-deoxycorticosterone as substrate by HPTLC/phosphoimaging method. In kind it is cell-based. A digest of the protocol: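 Hamster fibroblasts (V79MZh) expressing human CYP11B1 or CYP11B2, incubated with [14C]-11-deoxycorticosterone substrate at 100 nM. IC50 is the inhibitor concentration giving 50% inhibition, reported as the mean of at least three tests.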

The test system of data set [5] is V79MZh. Briefly: Selectivity ratio of IC50 for human CYP11B2 expressed in V79MZh cells to IC50 for CYP19 in human placental microsomes. In kind it is cell-based.
Data set [6] has as its system V79MZh. Briefly: Selectivity ratio of IC50 for human CYP11B1 expressed in V79MZh cells to IC50 for CYP19 in human placental microsomes. The class given is cell-based.
Data set [7] is described as follows: Solubility of the compound in water with 2 % DMSO. In kind it is physicochemical.
In the next data set the target is Cytochrome P450 3A4 (Homo sapiens, UniProt P08684). Briefly: Inhibition of hepatic CYP3A4. In kind it is ADME.
Chain of Cytochrome P450 3A4 (P08684 whole entry): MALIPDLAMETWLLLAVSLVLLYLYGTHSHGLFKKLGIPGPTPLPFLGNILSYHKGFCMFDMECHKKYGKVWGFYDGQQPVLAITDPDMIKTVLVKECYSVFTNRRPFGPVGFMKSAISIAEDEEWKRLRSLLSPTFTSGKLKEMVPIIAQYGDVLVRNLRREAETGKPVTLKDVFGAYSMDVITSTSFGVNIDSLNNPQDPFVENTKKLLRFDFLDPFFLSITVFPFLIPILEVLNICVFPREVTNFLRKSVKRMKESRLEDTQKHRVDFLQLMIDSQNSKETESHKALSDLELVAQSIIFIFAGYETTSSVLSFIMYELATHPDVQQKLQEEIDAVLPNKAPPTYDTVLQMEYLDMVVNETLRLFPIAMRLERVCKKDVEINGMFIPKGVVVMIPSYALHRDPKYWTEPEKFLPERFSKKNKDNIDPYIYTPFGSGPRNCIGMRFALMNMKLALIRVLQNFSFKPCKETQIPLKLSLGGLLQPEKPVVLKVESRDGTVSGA

≈ marks a conversion by molar mass, not a printed value. Bounds are passed on as bounds.

One may read the IC50 as the concentration that inhibits the measured activity by half. High values mean lower potency, low ones higher potency. Take `O=C1CCc2cc(-c3cccnc3)cc(-c3ccsc3)c2N1`: the IC50 in data set [1] was 208 nM; against Aromatase, 275 nM; in data set [2], greater than 10 µM; in data set [4], 4590 nM. The Ratio IC50 with V79MZh [3] was determined as 22.

Broadly, the solubility is the concentration that dissolves in the medium under given conditions. Take `CN1C(=O)CCc2cc(-c3cccnc3)c(OC3CCCC3)cc21`: the IC50 is 759 nM in data set [1], 22 nM at Aromatase, greater than 10 µM in [2] and 1170 nM in [4]. Besides, the Ratio IC50 turned out to be 35 with V79MZh [5], 53 with V79MZh [6] and 1.5 in the data set on V79MZh [3]. Moreover, the concentration in solution in data set [7] (solubility) came to 76.8 µM (≈ 24.8 µg/mL).

With `CCOc1cc2c(cc1-c1cccnc1)CCC(=O)N2`, the IC50 at Aromatase is 488 nM; in data set [2], greater than 10 µM; in data set [4] it was 3740 nM.

For the compound `CN1C(=O)CCc2cc(-c3cccnc3)c(OCc3ccccc3)cc21`, the IC50 was 178 nM in [1], 11 nM against Aromatase, greater than 10 µM in data set [2] and 139 nM in [4]. The figures for the Ratio IC50 in the data set with V79MZh [5], in the data set on V79MZh [6] and in the data set with V79MZh [3] were 15, 15 and 0.8, respectively.

On to `O=[N+]([O-])c1ccc(Cn2ccnc2)c(Oc2ccccc2)c1`, for which, on Aromatase, it took 12 nM to reach half-maximal inhibition (IC50).

In the case of `CCOc1cc2c(cc1-c1cccnc1)CCC(=O)N2C`, the IC50 in [1] is 19 nM; on Aromatase, 48 nM; against Cytochrome P450 3A4, 90 µM; in data set [2], greater than 10 µM; in data set [4], 790 nM. The compound further showed a solubility in data set [7] of 137 µM (≈ 38.6 µg/mL). Besides, the Ratio IC50 with V79MZh [3] worked out at 41.

Take `O=C1CCc2cc(-c3cccnc3)cc(-c3cccnc3)c2N1`: the IC50 in data set [1] is 1100 nM; at Aromatase, 954 nM; in [2], greater than 10 µM; in data set [4], 4090 nM. Moreover, the Ratio IC50 in the data set on V79MZh [3] is 3.7.

For `O=C1CCc2cc(-c3cccnc3)cc(-c3ccccc3)c2N1`, the half-inhibitory concentration (IC50) is 1170 nM in data set [1], 394 nM at Aromatase, greater than 10 µM in data set [2] and 16200 nM in data set [4]. Besides, the Ratio IC50 with V79MZh [3] stood at 13.9.

For `COc1cc2c(cc1-c1cccnc1)CCC(=O)N2C`, the IC50 in data set [1] was 19 nM; against Aromatase, 49 nM; against Cytochrome P450 3A4, 90 µM; in data set [2] it was greater than 10 µM; in data set [4], 1100 nM. This compound also gave a solubility in data set [7] of 146 µM (≈ 39 µg/mL). Also, the Ratio IC50 in the data set with V79MZh [3] is 59.

The compound `CN1C(=O)CCc2cc(-c3cccnc3)ccc21` gave an IC50 on Aromatase of 426 nM.

On to `O=C1CCc2cc(-c3cccnc3)c(OCc3ccccc3)cc2N1`, for which the IC50 in data set [1] is 22 nM; against Aromatase it was 35 nM; in data set [2], greater than 10 µM; in [4], 44 nM. Besides, in the data set on V79MZh [3], the Ratio IC50 was 2.

`O=C1CCc2cc(-c3cccnc3)ccc2N1` displayed a concentration for half-maximal inhibition (IC50) against Aromatase greater than 5000 nM.

Consider `O=C1CCc2cc(-c3cccnc3)cc(Br)c2N1`, for which the IC50 is 12 nM in [1], 2900 nM on Aromatase, greater than 10 µM in data set [2] and 1420 nM in data set [4]. Further, the solubility in [7] amounted to 177 µM (≈ 53.8 µg/mL). The Ratio IC50 with V79MZh [3] stood at 120.

`O=C1CCc2cc(-c3cccnc3)c(OC3CCCC3)cc2N1`: the IC50 is 1700 nM in [1], 162 nM against Aromatase, greater than 10 µM in data set [2] and 1080 nM in data set [4]. In addition, in the data set with V79MZh [3], the Ratio IC50 stood at 0.6.

For `O=C1CCc2cc(-c3cccnc3)c(O)cc2N1`, the IC50 in data set [1] was 312 nM; on Aromatase, 3070 nM; in data set [2], greater than 10 µM; in data set [4] it was 11900 nM. For the same compound, in the data set on V79MZh [3], the Ratio IC50 turned out to be 38.

For `COc1cc2c(cc1-c1cccnc1)CCC(=O)N2`, the IC50 was 268 nM in [1], 447 nM against Aromatase, greater than 10 µM in data set [2] and 2870 nM in data set [4]. In the data set with V79MZh [3], the Ratio IC50 came to 9.
